These results are taken from the array DNA melting data of Ke et al. (doi:10.1101/2024.01.08.574731).

Data set [1] in a line: melting temperature; fluorescence melt of hairpins on a sequencing array, two-state fit, raised by 9.35 °C to match UV melts. The settings on record: sodium 0.088 M. In a few lines: (§1)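 Melting temperature and folding enthalpy were derived from bootstrapped two-state fits. The fitted temperatures were raised by 9.35 °C to agree with UV melts, and four replicates were combined by inverse variance. The underlying data were Cy3 fluorescence images of library hairpins, with annealed Cy3 and quencher oligos, on a sequenced MiSeq flow cell in 50 mM Na-HEPES pH 8.0, 25 mM NaCl, taken in 2.5 °C steps up to 60 °C, normalised to pre-quench Cy3 and to control constructs.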

Data set [2] is described as follows: folding enthalpy; higher = less favourable; fluorescence melt of hairpins on a sequencing array, two-state fit. Conditions: sodium 0.088 M. An outline of the steps: as §1

With GTATAAGAAATTATAC ((((((....)))))), the Tm in data set [1] worked out at 29.6 °C. Also, in data set [2], the folding enthalpy is -14.5 kcal/mol.

For GTATAAGCGAAAGCTTAC (((..(((....)))))), the Tm in data set [1] is 33.8 °C. In addition, in data set [2], the folding enthalpy was -9.03 kcal/mol.

Take GTATAAGGAAACTTATAC (((((((....))))))): in data set [1], the Tm was found to be 46 °C. For the same sequence, in data set [2], the folding enthalpy is -30.9 kcal/mol.

In the case of GTATACCCGAAAGGGTAC (((..(((....)))))), the Tm in data set [1] is 32.4 °C. For the same sequence, in data set [2], the folding enthalpy was -8.81 kcal/mol.

Turning to GTATACGAAAGTACTTAC ((((((....)))..))), the Tm in data set [1] was found to be 31.5 °C. In data set [2], the folding enthalpy is -13.5 kcal/mol.

In the case of GTATACGAAAGTAGTAC ((((((....))).))), in data set [1], the Tm turned out to be 29.6 °C. The folding enthalpy in data set [2] is -11.7 kcal/mol.

As to GTATAGAAATATAC (((((....))))), the Tm in data set [1] worked out at 23.1 °C. The folding enthalpy in data set [2] is -7.94 kcal/mol.

With GTATAGACGAAAGTCTAC (((..(((....)))))), the Tm in data set [1] amounted to 33.5 °C. Further, the folding enthalpy in data set [2] is -10.5 kcal/mol.

In the case of GTATAGGAAACTATAC ((((((....)))))), the Tm in data set [1] is 41.5 °C. Moreover, the folding enthalpy in data set [2] is -25.8 kcal/mol.

Take GTATAGGCGAAAGCCTAC (((..(((....)))))): the Tm in data set [1] is 31.8 °C. Further, in data set [2], the folding enthalpy was -8.12 kcal/mol.

On to GTATATCCGAAAGGATAC (((..(((....)))))), for which the Tm in data set [1] was determined as 34.7 °C. Besides, the folding enthalpy in data set [2] is -12.4 kcal/mol.

On to GTATATCGAAAGATGTAC (((.(((....))).))), for which the Tm in data set [1] stood at 44.5 °C. Further, in data set [2], the folding enthalpy is -31.9 kcal/mol.

GTATATCGAAAGATTTAC (((.(((....))).))): the Tm in data set [1] came out at 36.4 °C. In data set [2], the folding enthalpy is -21.8 kcal/mol.

GTATATGGAAACGTATAC (((((.(....).))))): in data set [1], the Tm was 35.2 °C. The folding enthalpy in data set [2] is -24.4 kcal/mol.

Consider GTATCACCGAAAGGTTAC (((..(((....)))))), for which, in data set [1], the Tm came out at 25.8 °C. Besides, in data set [2], the folding enthalpy was -8.26 kcal/mol.

Consider GTATCAGGAAACTGGTAC (((.(((....))).))), for which the Tm in data set [1] worked out at 43.5 °C. In data set [2], the folding enthalpy is -29.5 kcal/mol.

In the case of GTATCCCGAAAGGGCTAC (((.(((....))).))), the Tm in data set [1] was found to be 41.3 °C. Also, the folding enthalpy in data set [2] was -22.5 kcal/mol.

For the sequence GTATCCCGAAAGGGTTAC (((.(((....))).))), the Tm in data set [1] was found to be 47.4 °C. Moreover, in data set [2], the folding enthalpy was -21 kcal/mol.

Take GTATCCGAAAGGAACTAC ((((((....)))..))): the Tm in data set [1] was found to be 33.4 °C. The folding enthalpy in data set [2] was -14.3 kcal/mol.

GTATCCGAAAGGAGCTAC ((((((....)))..))): the Tm in data set [1] worked out at 31.8 °C. In addition, the folding enthalpy in data set [2] was -12.6 kcal/mol.

As for GTATCCGAAAGGATCTAC ((((((....)))..))), in data set [1], the Tm is 39.1 °C. In data set [2], the folding enthalpy is -13.7 kcal/mol.

Turning to GTATCGAAAGATAC (((((....))))), the Tm in data set [1] was 52.7 °C. For the same sequence, in data set [2], the folding enthalpy was -25.1 kcal/mol.

Regarding GTATCGCGAAAGCGGTAC (((.(((....))).))), the Tm in data set [1] was 56.5 °C. Besides, the folding enthalpy in data set [2] was -29.2 kcal/mol.

On to GTATCGGGAAACCGGTAC (((.(((....))).))), for which the Tm in data set [1] was determined as 48.9 °C. In addition, the folding enthalpy in data set [2] is -32 kcal/mol.

In the case of GTATCTCCGAAAGGATAC (((..(((....)))))), the Tm in data set [1] was found to be 30.7 °C. In addition, in data set [2], the folding enthalpy was -19.6 kcal/mol.

For the sequence GTATCTCGAAAGAGGTAC (((.(((....))).))), the Tm in data set [1] came to 48.7 °C. In addition, the folding enthalpy in data set [2] is -34.4 kcal/mol.

In the case of GTATCTCGAAAGAGTTAC (((.(((....))).))), in data set [1], the Tm is 36.4 °C. Besides, in data set [2], the folding enthalpy was -26.6 kcal/mol.

Take GTATCTGAAAAGATAC ((((((....)))))): in data set [1], the Tm was determined as 49.2 °C. In addition, the folding enthalpy in data set [2] was -33.2 kcal/mol.

Consider GTATGACCGAAAGGTTAC (((..(((....)))))), for which the Tm in data set [1] worked out at 30.5 °C. Besides, in data set [2], the folding enthalpy is -10.3 kcal/mol.

Consider GTATGAGGAAACTCGTAC (((.(((....))).))), for which the Tm in data set [1] was 44 °C. In data set [2], the folding enthalpy is -33.4 kcal/mol.

For GTATGCCGAAAGGCTAC (((.(((....)))))), in data set [1], the Tm came out at 48.3 °C. Further, in data set [2], the folding enthalpy was -13.1 kcal/mol.

Take GTATGCGAAAGCAATAC ((((((....))).))): the Tm in data set [1] came out at 49.4 °C. The folding enthalpy in data set [2] is -20.3 kcal/mol.

Take GTATGCGAAAGCAATTAC ((((((....)))..))): the Tm in data set [1] is 28.2 °C. For the same sequence, the folding enthalpy in data set [2] is -10.7 kcal/mol.

Take GTATGCGAAAGCAGCTAC ((((((....)))..))): the Tm in data set [1] was 32.8 °C. In addition, in data set [2], the folding enthalpy is -13.4 kcal/mol.

With GTATGCGGAAACACATAC (((((.(....).))))), the Tm in data set [1] came out at 39.8 °C. In addition, the folding enthalpy in data set [2] was -32.8 kcal/mol.

In the case of GTATGCGGAAACGCATGC (.(((((....))))).), the Tm in data set [1] came out at 55.5 °C. For the same sequence, the folding enthalpy in data set [2] was -21.2 kcal/mol.

With GTATGCGGAAACGTATGC (.((.((....)).)).), the Tm in data set [1] was 32.2 °C. In data set [2], the folding enthalpy was -18 kcal/mol.
